Tests used:
[1] = target: Cytochrome P450 3A4 (Homo sapiens, UniProt P08684); experiment: Time dependent inhibition of CYP3A4; type: ADME
[2] = target: T1, C-X-C chemokine receptor type 3 (Homo sapiens, UniProt P49682); experiment: Displacement of [125I]-IP-10 from CXCR3 in presence of 100% human serum
T1 sequence (P49682 whole entry): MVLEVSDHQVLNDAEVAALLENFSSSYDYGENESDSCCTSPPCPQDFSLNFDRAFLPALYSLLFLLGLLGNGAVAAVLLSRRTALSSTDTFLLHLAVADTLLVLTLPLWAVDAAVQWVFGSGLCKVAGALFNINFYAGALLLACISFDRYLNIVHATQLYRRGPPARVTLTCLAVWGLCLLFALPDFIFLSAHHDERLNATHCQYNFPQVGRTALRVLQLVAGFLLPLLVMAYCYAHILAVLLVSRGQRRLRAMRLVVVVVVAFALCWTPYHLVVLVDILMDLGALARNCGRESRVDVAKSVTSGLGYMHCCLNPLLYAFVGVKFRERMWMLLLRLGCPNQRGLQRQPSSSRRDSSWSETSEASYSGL

[3] = target: T1, C-X-C chemokine receptor type 3; experiment: Displacement of [125I]-IP-10 from CXCR3
[4] = Apparent oral bioavailability in mouse at 5 mg/kg; type: ADME, organism-based; conditions: in vivo, read-out: Fapp
[5] = Clearance in mouse at 1 mg/kg, iv; type: ADME, organism-based; design: dose 1 mg/kg, route intravenous; conditions: in vivo
Method in brief: (§1)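 Single intravenous dose in 10% N,N-dimethylacetamide, 10% ethanol, 30% propylene glycol, 50% water: 1 mg/kg mouse; 0.5 mg/kg rat, beagle dog, cynomolgus monkey. Plasma clearance also given as percent of hepatic blood flow.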

[6] = Clearance in cynomolgus monkey at 0.5 mg/kg, iv; type: ADME, organism-based, Macaca fascicularis; design: dose 0.5 mg/kg, route intravenous; conditions: in vivo; method in brief: as §1
[7] = Apparent oral bioavailability in Beagle dog at 2 mg/kg; type: ADME, organism-based, Canis lupus familiaris; conditions: in vivo, read-out: Fapp
[8] = Apparent oral bioavailability in cynomolgus monkey at 2 mg/kg; type: ADME, organism-based, Macaca fascicularis; conditions: in vivo, read-out: Fapp
[9] = system: PBL; experiment: Toxicity in human PBL assessed as chromosomal aberrations at 7.81 to 1000 ug/mL; type: cell-based
Method in brief: (§2)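 Cultured human peripheral blood lymphocytes exposed at 7.81–1000 μg/mL, with and without S9 metabolic activation; chromosomal aberrations scored.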

[10] = Clearance in Beagle dog at 0.5 mg/kg, iv; type: ADME, organism-based, Canis lupus familiaris; design: dose 0.5 mg/kg, route intravenous; conditions: in vivo; method in brief: as §1
[11] = system: PBL; experiment: Toxicity in human PBL assessed as chromosomal aberrations at 7.81 to 1000 ug/mL in the presence of S9; type: cell-based; method in brief: as §2

Chain of Cytochrome P450 3A4 (P08684 whole entry): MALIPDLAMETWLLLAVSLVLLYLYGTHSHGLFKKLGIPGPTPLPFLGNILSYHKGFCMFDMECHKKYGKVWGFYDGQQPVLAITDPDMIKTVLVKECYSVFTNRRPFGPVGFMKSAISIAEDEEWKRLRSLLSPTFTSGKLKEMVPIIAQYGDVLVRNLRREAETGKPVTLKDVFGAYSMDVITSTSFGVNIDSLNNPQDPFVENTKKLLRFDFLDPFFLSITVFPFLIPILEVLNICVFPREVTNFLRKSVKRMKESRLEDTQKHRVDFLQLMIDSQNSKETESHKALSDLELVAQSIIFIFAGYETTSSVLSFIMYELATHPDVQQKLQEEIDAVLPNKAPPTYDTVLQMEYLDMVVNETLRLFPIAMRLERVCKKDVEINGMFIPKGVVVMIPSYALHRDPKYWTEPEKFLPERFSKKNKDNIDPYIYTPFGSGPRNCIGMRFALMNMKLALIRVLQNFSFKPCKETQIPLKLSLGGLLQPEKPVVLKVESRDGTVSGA

| Structure (SMILES) | TDI [1] | IC50 [2] | IC50 [3] | bioavailability [4] | clearance [5] | clearance [6] | bioavailability [7] | bioavailability [8] | Activity [9] | clearance [10] | Activity [11] |
| --- | --- | --- | --- | --- | --- | --- | --- | --- | --- | --- | --- |
| CCOc1ccc(-n2c([C@@H](C)N(CCS(=O)(=O)CC)C(=O)Cc3ccc(F)c(C(F)(F)F)c3)nc3ncccc3c2=O)cc1 | Not Active | – | – | – | – | – | – | – | – | – | – |
| CCOc1ccc(-n2c([C@@H](C)N(Cc3ccc[n+]([O-])c3)C(=O)Cc3ccc(OC(F)(F)F)cc3)nc3ncccc3c2=O)cc1 | – | 14 nM | 7 nM | – | – | – | – | – | – | – | – |
| C[C@H](c1nc2ncccc2c(=O)n1-c1ccc(C#N)cc1)N(CC1CCS(=O)(=O)CC1)C(=O)Cc1ccc(F)c(C(F)(F)F)c1 | – | 12 nM | 8 nM | 17% | 8.17 mL/min/kg | 21.7 mL/min/kg | 1.6% | 1% | Non-toxic | 8.33 mL/min/kg | Non-toxic |
| C[C@H](c1nc2ncccc2c(=O)n1-c1ccc(C#N)cc1)N(CCS(C)(=O)=O)C(=O)Cc1ccc(F)c(C(F)(F)F)c1 | – | 29 nM | 13 nM | – | – | – | – | – | Toxic | – | Toxic |
| C[C@H](c1nc2ncccc2c(=O)n1-c1ccc(C#N)cc1)N(CC1CCS(=O)(=O)CC1)C(=O)Cc1ccc(C(F)(F)F)c(F)c1 | – | 15 nM | 7 nM | – | – | – | – | – | Toxic | – | Toxic |

— ChEMBL document CHEMBL1938274, “Discovery of potent and specific CXCR3 antagonists” (Bioorg Med Chem Lett, 2012)
